This passage reports inhibition results from ChEMBL document CHEMBL4376814, “Novel cyclin-dependent kinase 9 (CDK9) inhibitor with suppression of cancer stemness activity against non-small-cell lung cancer” (Eur J Med Chem, 2019).

In one test the test system is A549. As to the kind of experiment: Inhibition of tumorsphere formation in human A549 cells assessed as reduction in side population ratio at 0.25 to 1 uM by PI/Hoechst 33342 staining based flow cytometry. It counts as functional, cell-based. (Flow cytometry measures light scatter and fluorescence of single cells or particles in a stream.)
The target in test [1] is Serine/threonine-protein kinase 25 (Homo sapiens) (UniProt O00506). The test can be described thus: Inhibition of human STK25 (1 to 308 residues) at 1 uM using RLGRDKYKTLRQIRQ as substrate measured after 40 mins in presence of [gamma33P]ATP by scintillation counting method relative to control. The procedure, abridged:
(§1)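 Percent inhibition of kinase activity at a single compound concentration, measured by the outsourced Eurofins KinaseProfiler panel. Values are the mean of two independent experiments.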

Test [2] has as its target Serine/threonine-protein kinase tousled-like 1 (Homo sapiens) (UniProt Q9UKI8). As to the kind of experiment: Inhibition of recombinant full-length human TLK1 at 1 uM using casein as substrate measured after 40 mins in presence of [gamma33P]ATP by scintillation counting method relative to control.
Test [3] concerns the target Dual specificity tyrosine-phosphorylation-regulated kinase 3 (Homo sapiens) (UniProt O43781). As to the kind of experiment: Inhibition of recombinant full-length human DYRK3 at 1 uM using RRRFRPASPLRGPPK as substrate measured after 40 mins in presence of [gamma33P]ATP by scintillation counting method relative to control.
Test [4] relates to Hepatocyte growth factor receptor (Homo sapiens), P08581 [D1228H]. As to the kind of experiment: Inhibition of recombinant human MET A1209G/V1290L/D1246H mutant (974 to end residues) at 1 uM using KKKGQEEEYVFIE as substrate measured after 40 mins in presence of [gamma33P]ATP by scintillation counting method relative to control.
For test [5], the target named is Tyrosine-protein kinase Fyn (Homo sapiens) (UniProt P06241). As to the kind of experiment: Inhibition of recombinant full-length human Fyn at 1 uM using KVEKIGEGTYGVVYK as substrate measured after 40 mins in presence of [gamma33P]ATP by scintillation counting method relative to control.
The target of test [6] is CDK6/cyclin D3 (Homo sapiens) (UniProt P30281+Q00534). The test can be described thus: Inhibition of recombinant full-length human CDK6/cyclinD3 at 1 uM using Histone H1 as substrate measured after 40 mins in presence of [gamma33P]ATP by scintillation counting method relative to control. It is filed as protein-complex assay.
Test [7] concerns the target TGF-beta receptor type-2 (Homo sapiens) (UniProt P37173). The test can be described thus: Inhibition of human TGFBR2 (188 to end residues) at 1 uM using myelin basic protein as substrate measured after 120 mins in presence of [gamma33P]ATP by scintillation counting method relative to control. The procedure, abridged:
as §1

In test [8] the target is Serine/threonine-protein kinase DCLK2 (Homo sapiens) (UniProt Q8N568). As to the kind of experiment: Inhibition of recombinant human DCAMKL2 (376 to end residues) at 1 uM using KKLNRTLSFAEPG as substrate measured after 40 mins in presence of [gamma33P]ATP by scintillation counting method relative to control. In short, it runs like this:
(§2)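 Single-point inhibition at 1 µM was measured in the Eurofins KinaseProfiler panel. Values are the mean of two independent experiments.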

Test [9] relates to Mast/stem cell growth factor receptor Kit (Homo sapiens), P10721 [D816H]. The test can be described thus: Inhibition of recombinant human cKit (544 to end residues) D816H mutant at 1 uM using GGMEDIYFEFMGGKKK as substrate measured after 40 mins in presence of [gamma33P]ATP by scintillation counting method relative to control. In short, it runs like this: as §2
Another test has as its system NCI-H1299. As to the kind of experiment: Inhibition of tumorsphere formation in human H1299 cells assessed as reduction in side population ratio at 0.25 to 1 uM by PI/Hoechst 33342 staining based flow cytometry. It is filed as functional, cell-based.
Test [10] concerns the target Aurora kinase B (Homo sapiens) (UniProt Q96GD4). The test can be described thus: Inhibition of recombinant full-length human AURKB at 1 uM using AKRRRLSSLRA as substrate measured after 40 mins in presence of [gamma33P]ATP by scintillation counting method relative to control.
The target in test [11] is Tyrosine-protein kinase JAK2 (Homo sapiens) (UniProt O60674). The test can be described thus: Inhibition of recombinant human JAK2 (808 to end residues) at 1 uM using KTFCGTPEYLAPEVRREPRILSEEEQEMFRDFDYIADWC as substrate measured after 40 mins in presence of [gamma33P]ATP by scintillation counting method relative to control.
Test [12] concerns the target Cyclin-dependent kinase 9 (Homo sapiens) (UniProt P50750). The note with it: 0.25 to 1 uM.
The target in test [13] is MAP/microtubule affinity-regulating kinase 4 (Homo sapiens) (UniProt Q96L34). As to the kind of experiment: Inhibition of full-length recombinant human MARK4 at 1 uM using KKKVSRSGLYRSPSMPENLNRPR as substrate measured after 40 mins in presence of [gamma33P]ATP by scintillation counting method relative to control. The procedure, abridged:
as §1

Test [14] deals with Serine/threonine-protein kinase 32C (Homo sapiens) (UniProt Q86UX6). As to the kind of experiment: Inhibition of recombinant full-length human STK32C at 1 uM using casein as substrate measured after 120 mins in presence of [gamma33P]ATP by scintillation counting method relative to control.
The species entered for test [15] is Homo sapiens. As to the kind of experiment: Inhibition of recombinant full-length human PI3K p110alpha/p65alpha (1 to 571 residues) at 1 uM using phosphatidylinositol-4, 5-bisphosphate as substrate measured after 40 mins by HTRF assay relative to control. In short, it runs like this: as §2
A general note: In TR-FRET formats the signal depends on donor and acceptor labels being close together.

Test [16] deals with Fibroblast growth factor receptor 1 (Homo sapiens), P11362 [V561M]. As to the kind of experiment: Inhibition of recombinant human FGFR1 V561M mutant (456 to 765 residues) at 1 uM using GGEEEEYFELVKKKK as substrate measured after 40 mins in presence of [gamma33P]ATP by scintillation counting method relative to control.
Test [17] addresses Mitogen-activated protein kinase kinase kinase kinase 1 (Homo sapiens) (UniProt Q92918). As to the kind of experiment: Inhibition of recombinant human HPK1 (1 to 346 residues) at 1 uM using myelin basic protein as substrate measured after 40 mins in presence of [gamma33P]ATP by scintillation counting method relative to control.
The target of test [18] is BDNF/NT-3 growth factors receptor (Homo sapiens) (UniProt Q16620). As to the kind of experiment: Inhibition of recombinant human TRKB (455 to end residues) at 1 uM using poly(Glu, Tyr) 4:1 as substrate measured after 40 mins in presence of [gamma33P]ATP by scintillation counting method relative to control.
The species entered for test [19] is Homo sapiens. As to the kind of experiment: Inhibition of recombinant full-length human pkb-alpha S478G mutant at 1 uM using GRPRTSSFAEGKK as substrate measured after 40 mins in presence of [gamma33P]ATP by scintillation counting method relative to control.
In test [20] the target is Serine/threonine-protein kinase PAK 5 (Homo sapiens) (UniProt Q9P286). As to the kind of experiment: Inhibition of recombinant human PAK5 (425 to end residues) at 1 uM using RRRLSFAEPG as substrate measured after 40 mins in presence of [gamma33P]ATP by scintillation counting method relative to control.
Test [21] addresses TRAF2 and NCK-interacting protein kinase (Homo sapiens) (UniProt Q9UKE5). As to the kind of experiment: Inhibition of human TNIK (1 to 367 residues) at 1 uM using RLGRDKYKTLRQIRQ as substrate measured after 40 mins in presence of [gamma33P]ATP by scintillation counting method relative to control. The procedure, abridged: as §1

Calls of active or inactive are those of the source. No cut-off for these calls is given here.

Sequence of Dual specificity tyrosine-phosphorylation-regulated kinase 3 (Homo sapiens) (O43781 whole entry): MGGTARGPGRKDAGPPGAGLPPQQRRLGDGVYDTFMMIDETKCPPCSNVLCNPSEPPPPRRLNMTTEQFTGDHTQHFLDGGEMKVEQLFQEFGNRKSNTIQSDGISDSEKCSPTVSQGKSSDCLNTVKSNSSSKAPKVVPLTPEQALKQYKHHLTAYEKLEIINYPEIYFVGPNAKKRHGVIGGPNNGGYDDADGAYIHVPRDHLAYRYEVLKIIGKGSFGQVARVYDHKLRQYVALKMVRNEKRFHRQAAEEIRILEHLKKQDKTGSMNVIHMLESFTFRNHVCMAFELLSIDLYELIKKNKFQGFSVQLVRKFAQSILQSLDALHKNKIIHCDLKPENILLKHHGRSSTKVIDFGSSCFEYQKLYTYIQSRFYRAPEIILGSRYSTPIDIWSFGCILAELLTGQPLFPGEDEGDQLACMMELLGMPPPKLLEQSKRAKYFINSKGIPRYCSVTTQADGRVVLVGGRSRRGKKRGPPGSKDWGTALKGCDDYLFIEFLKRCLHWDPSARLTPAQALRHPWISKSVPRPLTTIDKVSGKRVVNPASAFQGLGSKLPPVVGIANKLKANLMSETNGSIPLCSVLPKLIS
Sequence of Hepatocyte growth factor receptor (Homo sapiens), P08581 [D1228H] (P08581 whole entry D1228H): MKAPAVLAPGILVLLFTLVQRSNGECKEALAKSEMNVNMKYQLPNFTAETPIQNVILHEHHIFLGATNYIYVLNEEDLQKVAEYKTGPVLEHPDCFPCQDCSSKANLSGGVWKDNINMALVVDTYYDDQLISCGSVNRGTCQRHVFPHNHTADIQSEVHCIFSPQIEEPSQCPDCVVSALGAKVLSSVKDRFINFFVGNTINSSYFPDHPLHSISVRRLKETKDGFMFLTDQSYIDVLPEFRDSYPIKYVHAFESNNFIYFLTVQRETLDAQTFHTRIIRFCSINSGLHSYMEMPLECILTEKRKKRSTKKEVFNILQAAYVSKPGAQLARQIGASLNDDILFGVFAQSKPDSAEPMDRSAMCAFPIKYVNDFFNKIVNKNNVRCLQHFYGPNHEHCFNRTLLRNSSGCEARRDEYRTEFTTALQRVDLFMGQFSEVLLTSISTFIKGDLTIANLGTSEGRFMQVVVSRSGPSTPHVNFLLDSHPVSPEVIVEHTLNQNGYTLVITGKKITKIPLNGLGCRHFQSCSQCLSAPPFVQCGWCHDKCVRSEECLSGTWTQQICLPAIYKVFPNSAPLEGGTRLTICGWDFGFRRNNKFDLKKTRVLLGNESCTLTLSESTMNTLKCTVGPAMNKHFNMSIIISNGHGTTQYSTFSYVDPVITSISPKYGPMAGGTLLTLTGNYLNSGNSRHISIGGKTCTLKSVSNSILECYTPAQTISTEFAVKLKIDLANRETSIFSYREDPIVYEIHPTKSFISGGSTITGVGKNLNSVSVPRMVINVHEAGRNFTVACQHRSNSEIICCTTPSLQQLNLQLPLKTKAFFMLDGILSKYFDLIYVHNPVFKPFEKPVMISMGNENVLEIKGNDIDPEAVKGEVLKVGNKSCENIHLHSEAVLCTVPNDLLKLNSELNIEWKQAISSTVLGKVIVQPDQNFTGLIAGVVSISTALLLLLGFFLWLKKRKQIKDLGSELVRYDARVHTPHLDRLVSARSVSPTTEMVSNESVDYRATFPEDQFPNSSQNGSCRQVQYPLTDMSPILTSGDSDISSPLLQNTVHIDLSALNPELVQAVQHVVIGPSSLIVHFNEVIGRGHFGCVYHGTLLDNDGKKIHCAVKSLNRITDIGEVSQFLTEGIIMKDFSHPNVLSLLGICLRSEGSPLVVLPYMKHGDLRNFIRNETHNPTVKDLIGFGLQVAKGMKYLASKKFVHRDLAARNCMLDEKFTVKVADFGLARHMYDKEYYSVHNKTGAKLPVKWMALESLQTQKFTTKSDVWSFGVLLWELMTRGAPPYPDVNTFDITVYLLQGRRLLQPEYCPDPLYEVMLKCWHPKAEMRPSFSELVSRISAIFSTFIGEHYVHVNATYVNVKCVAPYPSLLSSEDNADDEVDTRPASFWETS
Sequence of Serine/threonine-protein kinase tousled-like 1 (Homo sapiens) (Q9UKI8 whole entry): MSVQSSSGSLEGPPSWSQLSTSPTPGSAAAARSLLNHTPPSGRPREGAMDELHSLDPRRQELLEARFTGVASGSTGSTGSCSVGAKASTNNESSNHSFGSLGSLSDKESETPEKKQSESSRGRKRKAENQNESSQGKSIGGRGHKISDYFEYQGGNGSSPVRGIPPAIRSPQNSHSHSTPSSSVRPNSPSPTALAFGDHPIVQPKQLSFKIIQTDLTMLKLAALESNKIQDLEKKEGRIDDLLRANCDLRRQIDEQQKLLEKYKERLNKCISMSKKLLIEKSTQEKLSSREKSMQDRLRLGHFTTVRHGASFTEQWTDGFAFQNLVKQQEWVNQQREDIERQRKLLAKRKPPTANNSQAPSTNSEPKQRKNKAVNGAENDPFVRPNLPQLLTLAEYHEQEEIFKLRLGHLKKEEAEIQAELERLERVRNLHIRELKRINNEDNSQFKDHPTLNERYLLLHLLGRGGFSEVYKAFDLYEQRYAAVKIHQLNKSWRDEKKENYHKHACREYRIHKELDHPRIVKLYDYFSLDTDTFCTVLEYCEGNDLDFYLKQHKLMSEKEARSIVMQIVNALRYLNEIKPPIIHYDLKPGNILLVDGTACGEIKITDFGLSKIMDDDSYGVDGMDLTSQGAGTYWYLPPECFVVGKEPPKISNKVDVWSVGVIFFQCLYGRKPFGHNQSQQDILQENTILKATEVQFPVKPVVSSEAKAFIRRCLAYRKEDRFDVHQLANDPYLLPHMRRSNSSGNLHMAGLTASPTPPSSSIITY
Sequence of Tyrosine-protein kinase Fyn (Homo sapiens) (P06241 2-537 limits assumed): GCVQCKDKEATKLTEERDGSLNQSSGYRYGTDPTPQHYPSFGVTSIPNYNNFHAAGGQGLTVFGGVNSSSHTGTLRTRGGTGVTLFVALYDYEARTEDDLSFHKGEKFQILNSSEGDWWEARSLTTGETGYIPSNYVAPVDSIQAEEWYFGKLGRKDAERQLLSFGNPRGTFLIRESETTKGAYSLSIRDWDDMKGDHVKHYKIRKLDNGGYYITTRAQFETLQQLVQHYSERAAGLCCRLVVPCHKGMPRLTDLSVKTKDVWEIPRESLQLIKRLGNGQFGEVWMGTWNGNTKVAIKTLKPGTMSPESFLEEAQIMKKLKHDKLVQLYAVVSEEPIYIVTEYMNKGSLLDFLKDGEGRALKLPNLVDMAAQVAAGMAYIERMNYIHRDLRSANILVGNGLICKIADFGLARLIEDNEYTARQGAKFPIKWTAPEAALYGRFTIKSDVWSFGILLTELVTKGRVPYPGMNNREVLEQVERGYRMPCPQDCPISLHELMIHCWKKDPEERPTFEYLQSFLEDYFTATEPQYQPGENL
Sequence of Fibroblast growth factor receptor 1 (Homo sapiens), P11362 [V561M] (P11362 whole entry V561M, the tested form may be a part): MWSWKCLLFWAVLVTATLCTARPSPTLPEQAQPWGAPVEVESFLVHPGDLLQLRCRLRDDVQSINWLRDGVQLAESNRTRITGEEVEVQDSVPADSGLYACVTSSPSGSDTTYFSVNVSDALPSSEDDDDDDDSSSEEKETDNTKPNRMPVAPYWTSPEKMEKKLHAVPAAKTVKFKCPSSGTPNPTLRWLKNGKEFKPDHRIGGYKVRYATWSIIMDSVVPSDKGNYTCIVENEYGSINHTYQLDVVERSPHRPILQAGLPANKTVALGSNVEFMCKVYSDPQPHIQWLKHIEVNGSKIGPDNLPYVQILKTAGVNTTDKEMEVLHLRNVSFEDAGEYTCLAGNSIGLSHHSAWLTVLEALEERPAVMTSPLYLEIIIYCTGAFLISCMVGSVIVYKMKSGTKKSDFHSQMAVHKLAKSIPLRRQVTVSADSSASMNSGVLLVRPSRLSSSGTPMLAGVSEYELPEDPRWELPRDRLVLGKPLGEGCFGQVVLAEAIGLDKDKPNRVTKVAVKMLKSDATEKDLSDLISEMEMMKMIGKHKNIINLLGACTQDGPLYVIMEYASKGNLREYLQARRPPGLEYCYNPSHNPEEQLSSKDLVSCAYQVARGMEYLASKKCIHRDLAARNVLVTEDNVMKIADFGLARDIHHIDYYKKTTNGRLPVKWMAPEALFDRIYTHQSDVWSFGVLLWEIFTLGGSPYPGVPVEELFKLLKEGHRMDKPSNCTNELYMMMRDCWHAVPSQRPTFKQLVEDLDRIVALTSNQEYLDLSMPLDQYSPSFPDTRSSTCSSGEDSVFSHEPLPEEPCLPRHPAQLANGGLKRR
Sequence of BDNF/NT-3 growth factors receptor (Homo sapiens) (Q16620 32-822 limits assumed): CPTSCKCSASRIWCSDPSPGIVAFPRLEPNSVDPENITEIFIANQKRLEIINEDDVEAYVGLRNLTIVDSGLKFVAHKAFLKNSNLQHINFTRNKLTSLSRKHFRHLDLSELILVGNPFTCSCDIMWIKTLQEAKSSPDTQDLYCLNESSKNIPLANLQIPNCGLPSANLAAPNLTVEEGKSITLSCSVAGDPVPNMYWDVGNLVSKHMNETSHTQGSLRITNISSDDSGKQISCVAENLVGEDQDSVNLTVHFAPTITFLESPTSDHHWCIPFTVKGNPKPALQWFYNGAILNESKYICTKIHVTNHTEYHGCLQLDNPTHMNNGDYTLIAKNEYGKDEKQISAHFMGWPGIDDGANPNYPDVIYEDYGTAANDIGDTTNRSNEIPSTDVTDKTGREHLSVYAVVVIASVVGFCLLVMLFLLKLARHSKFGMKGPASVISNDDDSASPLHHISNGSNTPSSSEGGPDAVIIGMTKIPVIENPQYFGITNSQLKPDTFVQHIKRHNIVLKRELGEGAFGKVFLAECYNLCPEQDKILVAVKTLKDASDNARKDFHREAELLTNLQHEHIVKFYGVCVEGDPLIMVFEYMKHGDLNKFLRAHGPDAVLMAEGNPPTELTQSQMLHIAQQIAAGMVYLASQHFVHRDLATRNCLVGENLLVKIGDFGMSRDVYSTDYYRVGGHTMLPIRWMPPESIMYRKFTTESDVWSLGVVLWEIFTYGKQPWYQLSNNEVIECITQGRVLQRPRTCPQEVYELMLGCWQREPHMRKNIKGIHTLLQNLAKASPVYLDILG

For orientation: inhibition means the relative decrease from the control value, in per cent. On to `CN(C)C(=O)c1cc2cnc(Nc3ccc(NC(=O)CCCCCCCN=C=S)cc3)nc2n1C1CCCC1`, for which the inhibition entry (in the test with A549; with NCI-H1299; in [12]) was “Active” throughout. Besides, the inhibition in test [1] is -2%; in [2], 7%; in test [3], 17%; in test [4], 74%; in [5] it was 2%; in test [6], 79%. For the same compound, the inhibition in test [7] turned out to be 15%; in [8], 1%; in [9] it was 59%; in test [10] it was 99%; in [11], 4%; in test [13], 77%. Moreover, the inhibition in test [14] came out at 17%; in the test filed under Homo sapiens [15] it was 1%; in test [16], 86%; in test [17], 85%; in [18] it was 92%; in the test filed under Homo sapiens [19], 5%. Also, the inhibition in test [20] is -3%; in [21], 69%.
